Screening results from PubChem.
Sampled rows, rich in hits. Any-hit rate of the full collection: about 2.3%.
TRPC6 inh = mouse TRPC6 channel inhibitors, primary screen, cell-based, HEK293, membrane potential dye | Short transient receptor potential channel 6 (Mus musculus), Q61143 | B-score at 10 µM | actives 1.1% (n = 310,000) | ACh-evoked depolarization; active compounds read low | AID 2553, 2010;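 active = B-score under library mean minus 3 SD, initial fluorescence not abnormally high, positive integrated signal ratio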;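 note: B-score derived from integrated fluorescence ratio over the kinetic read; more negative B-score means stronger inhibition of depolarization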
TRPC4 act = activators of mouse TRPC4 channel, primary screen, Fluo4 calcium, HEK293 TRPC4beta/mu-opioid cells; Short transient receptor potential channel 4 (Mus musculus), Q9QUQ5; Fluo4 calcium fluorescence; active compounds read high; B-score at 10 µM; actives 0.49% (n = 310,000); AID 2237, 2010;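 active = B-score above 5 SD of library B-scores, and initial fluorescence ratio not above library mean plus 5 SD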;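 note: positive B-score marks a calcium rise read as TRPC4 activation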
Target sequence (Q9QUQ5 whole entry, looked up): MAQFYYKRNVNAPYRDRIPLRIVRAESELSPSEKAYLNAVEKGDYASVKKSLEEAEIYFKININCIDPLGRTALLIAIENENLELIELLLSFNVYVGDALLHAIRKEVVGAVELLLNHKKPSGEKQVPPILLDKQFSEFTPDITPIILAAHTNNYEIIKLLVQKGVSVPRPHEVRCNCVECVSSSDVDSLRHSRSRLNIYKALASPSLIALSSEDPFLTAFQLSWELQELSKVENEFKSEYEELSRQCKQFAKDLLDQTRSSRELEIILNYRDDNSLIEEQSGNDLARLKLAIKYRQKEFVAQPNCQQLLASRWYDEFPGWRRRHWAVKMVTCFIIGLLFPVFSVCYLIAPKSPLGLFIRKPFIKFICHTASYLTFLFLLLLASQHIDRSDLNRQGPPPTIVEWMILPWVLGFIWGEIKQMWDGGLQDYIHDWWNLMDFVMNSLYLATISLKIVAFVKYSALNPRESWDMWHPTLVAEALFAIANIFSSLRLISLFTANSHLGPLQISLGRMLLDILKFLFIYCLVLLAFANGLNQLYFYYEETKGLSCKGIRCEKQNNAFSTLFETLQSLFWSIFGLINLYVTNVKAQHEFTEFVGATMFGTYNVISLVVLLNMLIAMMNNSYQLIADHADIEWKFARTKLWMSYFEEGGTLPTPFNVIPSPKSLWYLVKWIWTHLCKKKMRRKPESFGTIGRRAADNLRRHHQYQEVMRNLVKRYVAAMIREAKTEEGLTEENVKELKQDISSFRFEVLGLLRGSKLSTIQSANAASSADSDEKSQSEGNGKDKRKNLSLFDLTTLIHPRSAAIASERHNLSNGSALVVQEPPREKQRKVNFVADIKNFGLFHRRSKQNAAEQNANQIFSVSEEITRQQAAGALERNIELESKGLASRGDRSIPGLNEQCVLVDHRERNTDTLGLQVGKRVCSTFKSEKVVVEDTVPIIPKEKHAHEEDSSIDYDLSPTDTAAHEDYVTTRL
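system = HEK293 cells stably co-expressing mouse TRPC4beta and mu-opioid receptor | schedule = Fluo4 dye loading 45 min at room temperature, 110 s recording | measure = B-scored integrated calcium fluorescence ratio | signal = Fluo4 calcium-sensitive dye fluorescence, kinetic, 1 Hz baseline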
TRPC4 potent = positive allosteric modulators of TRPC4, primary screen, cell-based, mouse TRPC4beta, HEK293 mu-opioid, Fluo-4 calcium; Short transient receptor potential channel 4 (Mus musculus), Q9QUQ5; DAMGO EC20, Fluo-4 Ca2+ flux; active compounds read high; B-score at 10 µM; actives 0.42% (n = 310,000); AID 2227, 2009;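 active = B-score of calcium response area above 5 SD of library B-scores, with initial fluorescence ratio within 5 SD of library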;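 note: B-score of integrated fluorescence ratio over time as area under calcium response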
TRPC4 block = inhibitors of mouse TRPC4 channel, primary screen, Fluo4 calcium, HEK293 TRPC4beta/mu-opioid cells. AID 2247, 2010. DAMGO-evoked Fluo4 calcium flux; active compounds read low. actives 0.39% (n = 300,000). Short transient receptor potential channel 4 (Mus musculus), Q9QUQ5. B-score at 10 µM;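 active = B-score over 3 SD under the library average, no early fluorescence shift, positive overall ratio signal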
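Assay system: HEK293 cells with stable TRPC4beta plus mu-opioid receptor expression. Dosing: single dose. Measured by: Fluo4 Ca2+ flux fluorescence. Also added: DAMGO in two steps, submaximal then maximal. Read-out: B score from integrated Fluo4 fluorescence ratio.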
TRPC6 act = mouse TRPC6 channel activators, primary screen, cell-based, HEK293, membrane potential dye; Short transient receptor potential channel 6 (Mus musculus), Q61143; B-score at 10 µM; AID 2550, 2010; actives 0.13% (n = 310,000); HEK293-TRPC6 membrane potential dye fluorescence; active compounds read high;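 active = B-score of the integrated fluorescence ratio above library mean plus 3 SD, and starting fluorescence ratio within library mean plus 5 SD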;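 note: higher score means more depolarization so channel activation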
TRPC4 spec 2 = second selectivity test of TRPC6 inhibitors: effect on mouse TRPC4. shares compounds with TRPC6 inh. HEK293 TRPC4/MOR, membrane potential dye fluorescence; channel activated by saturating DAMGO dose. inhibition, % at 10 µM. actives 42% (n = 920);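 active = compounds whose fluorescence signal differed from control wells by over 3 SD, either direction, in both duplicate plates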
TRPC4 spec = mouse TRPC4 modulation by TRPC6 hits, confirmation, selectivity assay for TRPC6 inhibitor project, cell-based, HEK293 TRPC4/mu-opioid, membrane potential dye | shares compounds with TRPC6 inh | membrane potential fluorescence | activity change, negative = inhibition, % at 10 µM | actives 61% (n = 920);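 active = rise or fall in signal beyond 3 SD of buffer-only wells in both replicate plates, either sign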;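 note: integrated kinetic ratio of fluorescence range over baseline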
HEK293 MPD ctr 2-1 = nonspecific membrane potential effects, parental HEK293, confirmation, counter-screen for TRPC6 inhibitor project, cell-based, second counter screen. shares compounds with TRPC6 inh. parental HEK293 membrane potential dye fluorescence; maximal acetylcholine challenge after compound addition. signal change vs control, % at 10 µM. actives 31% (n = 920);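 active = membrane potential signal moving either way by over 3 SD of the maximum-effect control, in both duplicate plates, meaning non-specific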
HEK293 MPD ctr-1 = membrane potential modulation in parental HEK293, confirmation, counter-screen for TRPC6 inhibitor project, cell-based; shares compounds with TRPC6 inh; parental HEK293 membrane potential dye fluorescence; membrane potential signal change, % at 10 µM; actives 60% (n = 920); AID 2780, 2010;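 active = membrane potential signal shifting up or down by more than 3 SD of buffer-only wells, on both duplicate plates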
HEK293 MPD ctr-2 = parental HEK293 membrane potential modulation, confirmation, counter-screen for TRPC6 modulator project, cell-based; shares compounds with TRPC6 inh; membrane potential signal change, % at 10 µM; membrane potential dye fluorescence; AID 488924, 2010; actives 51% (n = 2,400);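 active = membrane potential signal moves up or down beyond 5 SD from buffer-only wells, on both duplicate plates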
HEK293 MPD ctr 2-2 = second check of TRPC6 modulator effects in parental HEK293 cells. inhibition, % at 10 µM. shares compounds with TRPC6 inh. actives 14% (n = 2,400). membrane potential dye fluorescence; after compound, maximal acetylcholine stimulation;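 active = membrane potential signal drops by more than 5 SD from the mean control signal, in both duplicate plates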;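 note: plate controls were acetylcholine ECmax control wells for no effect and buffer only wells for full effect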
TRPC4 ctr mod = TRPC4 modulation by TRPC6 hit compounds, confirmation, selectivity assay for TRPC6 modulator project, cell-based, HEK293 TRPC4/mu-opioid, membrane potential dye, mouse | shares compounds with TRPC6 inh | actives 69% (n = 2,400) | percent change from control (negative = decrease, positive = increase), % at 10 µM | membrane potential fluorescence;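 active = membrane potential signal moved up or down beyond 5 SD of buffer control wells, in both duplicate plates, actives on both sides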;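 note: plate controls were assay buffer wells for no effect and DAMGO maximal-effect wells for full effect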
TRPC4/MOR inh 2 = second selectivity test of TRPC6 modulators against mouse TRPC4 | shares compounds with TRPC6 inh | HEK293 TRPC4/mu-opioid, membrane potential dye fluorescence; stimulated with maximal-effect DAMGO | inhibition, % at 10 µM | actives 55% (n = 2,400);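 active = drop in membrane potential signal beyond 5 SD of the control wells in both duplicate plates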;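 note: TRPC4 counter screen for TRPC6 hits run under conditions tuned for TRPC6 not TRPC4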
TRPC6 block conf = mouse TRPC6 channel inhibitors, confirmation, HEK293 cells, membrane potential dye, duplicate | shares compounds with TRPC6 inh | ACh-evoked depolarization | actives 43% (n = 3,300) | inhibition, % at 10 µM;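 active = fluorescence ratio falls more than 5 SD below the full-stimulation control mean, in both duplicate runs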;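 note: integrated fluorescence ratio of peak minus minimum over baseline after agonist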
TRPC6 act confirm = mouse TRPC6 channel activators, confirmation, HEK293 cells, membrane potential dye, duplicate; shares compounds with TRPC6 inh; HEK293-TRPC6 membrane potential dye fluorescence, FDSS; activation, % at 10 µM; actives 11% (n = 2,800); AID 488961, 2010;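 active = ratio signal rise beyond 5 SD above unstimulated control wells' mean, seen in both duplicate runs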;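 note: plate controls were buffer EC0 wells for no effect and acetylcholine ECmax response for full effect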
Active calls of the source: *; i = inactive; / = no result shown.

SMILES | TRPC6 inh | TRPC4 act | TRPC4 potent | TRPC4 block | TRPC6 act | HEK293 MPD ctr-2 | HEK293 MPD ctr 2-2 | TRPC4 ctr mod | TRPC4/MOR inh 2 | TRPC6 block conf | TRPC6 act confirm | others
CCOC(=O)c1[nH]c2ccc(F)cc2c1NC(=O)CN1CCc2cc(OC)c(OC)cc2C1 | i | i | i | i | i | / | / | / | / | / | /
Cc1cccc2cc(CN(Cc3nnnn3C3CCCC3)C3CCCCC3)c(=O)[nH]c12 | i | i | i | i | i | / | / | / | / | / | /
COc1ccc(S(=O)(=O)N2CCCCCC2)cc1C(=O)NCCOc1ccc(C)cc1 | -5.51* | i | i | i | i | 172.0%* | i | 27.0%* | i | i | /
COc1ccc(CCC(C)NC2CCCCCCC2)cc1 (centres undefined) | -5.71* | i | i | i | i | 289.0%* | i | 64.5%* | 76.0%* | 56.0%* | /
O=C(NCc1ccc2c(c1)OCO2)c1ccc2c(c1)N(Cc1c(F)cccc1Cl)C(=O)CS2 | i | i | i | i | i | / | / | / | / | / | /
CCOC(=O)C1=NNC(C(=O)c2ccc(Cl)cc2)C1c1ccccc1 (centres undefined) | i | i | i | i | i | / | / | / | / | / | /
CCCn1c(=O)c2ccccc2n2c(SC(C)C(N)=O)nnc12 (centres undefined) | i | i | i | i | i | / | / | / | / | / | /
Cc1ccc(NS(=O)(=O)c2cc([N+](=O)[O-])ccc2NNC(=S)Nc2cccc(Cl)c2)c(C)c1 | i | i | i | i | i | / | / | / | / | / | /
CC(C)OC(=O)c1c(N)n(CCCN2CCOCC2)c2nc3ccccc3nc12 | i | i | i | i | i | / | / | / | / | / | /
C=CCN(c1ccccc1)S(=O)(=O)c1cccc(C(=O)NC2CCN(Cc3ccccc3)CC2)c1 | -6.57* | i | i | i | i | i | i | i | 57.0%* | i | i
CCC1=NN(C(=O)c2ccc(Cl)cc2)C(O)(c2ccccc2)C1 (centres undefined) | i | i | i | i | i | / | / | / | / | / | /
CCOc1ccc(OCCC(=O)OCC(=O)Nc2ccc(Cl)cn2)cc1 | i | i | i | i | i | / | / | / | / | / | /
CCOC(=O)N1CCN(S(=O)(=O)c2ccc(OCC)cc2)CC1 | -6.19* | i | i | i | i | i | i | 31.0%* | i | i | /
Fc1ccccc1N1CCN(C2CCN(Cc3c[nH]c4ccccc34)CC2)CC1 | -5.25* | i | i | i | i | 148.5%* | i | 19.0%* | 58.5%* | i | /
CCN(CC)c1ccc(S(=O)(=O)N(CC)CC)cc1NC(=O)C1CCCC1 | -13.5* | i | i | i | 20.6* | 182.0%* | i | 34.5%* | 36.0%* | 116.5%* | 161.5%*
COc1ccc(-n2c(NCCN(C)C)nc3sc4c(c3c2=O)CCCCC4)cc1 | -7.49* | i | i | i | i | / | / | / | / | i | i | TRPC4 spec 2=i;TRPC4 spec=i;HEK293 MPD ctr 2-1=i;HEK293 MPD ctr-1=i
O=C1CCC([N+](=O)[O-])C(c2ccccc2Cl)N1 (centres undefined) | i | i | i | i | i | / | / | / | / | / | /
COc1ccccc1C(=O)NCC(c1cccnc1)N(C)C (centres undefined) | i | i | i | i | i | / | / | / | / | / | /
COc1ccc2cc(C(=O)N/N=C/c3sc4ccccc4c3O)ccc2c1 | i | i | i | i | 72.4* | 138.5%* | 108.5%* | 261.0%* | i | / | 38.5%*
CCOc1cc(/C=C2\N=C(SCC)SC2=O)cc([N+](=O)[O-])c1OC(C)=O | i | i | i | i | i | / | / | / | / | / | /
COc1ccc2nc(C)cc(N3CCC(C(N)=O)CC3)c2c1 | -9.14* | i | i | i | i | -356.5%* | 94.5%* | -59.5%* | 62.5%* | 72.5%* | i
CN1/C(=C\C=O)C(C)(C)c2ccccc21 | i | i | i | i | i | / | / | / | / | / | /
COc1ccc(C(=O)Nc2cc([N+](=O)[O-])ccc2N2CCN(C)CC2)cc1 | -17.1* | i | i | i | i | -386.0%* | 111.0%* | -60.0%* | 82.5%* | 86.5%* | i
COC(=O)C1CN(C(=O)COc2ccc(Cl)cc2Cl)c2ccccc2O1 (centres undefined) | i | i | i | i | i | / | / | / | / | / | /
Nc1nc(N2CCN(C(=O)c3ccco3)CC2)nc2ccccc12 | -7.51* | i | i | i | i | / | / | / | / | i | i | TRPC4 spec 2=i;TRPC4 spec=-23.0%*;HEK293 MPD ctr 2-1=i;HEK293 MPD ctr-1=-411.5%*
